Source: paper PMC11969896 (Virology Journal, 2025)
Values joined by “and” are separate entries in the source; they are usually repeats but may differ in a detail not shown here. Equal values may be shown once.

Experiments:
MNV^CW3 [1] = assay: Cell viability-based anti-MNV screening in MNV^CW3-infected BV2 cells; parameters: species or system murine norovirus; details: MNV^CW3 infection, 40 μg/mL compound, 24 h, DMSO control about 2.7%
Procedure, shortened: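 BV2 cells plated at 10,000/well 16–18 h before infection with MNV^CW3 at MOI 0.25 for 1 h. Medium then replaced with 40 μg/mL compound or DMSO vehicle. Viability read after 24 h as ATP level by luminescence kit. At least 3 biological repeats.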

MNV^CW3 [2] = assay: MNV viral genome copies quantification; format: cell-based, murine norovirus; details: BV2 cells, 40 μg/mL (97 μM), 24 h treatment
MNV^CW3 [3] = assay: MNV plaque assay; format: cell-based, murine norovirus; details: BV2 cells, 97 μM, 24 h
Procedure, shortened: (§1)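 Infected cells harvested at 24 hpi and frozen at −80 °C. RAW264.7 monolayers seeded at 1.8 × 10^6 cells/well; 16 h later, tenfold serial lysate dilutions applied for 1 h with rocking. Overlay of MEM, 10% FBS, 2 mM L-glutamine, 10 mM HEPES and 1% methylcellulose, incubated 2 days. Plaques stained with 0.2% crystal violet in 20% ethanol.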

Cytotoxicity [4] = format: cell-based; details: mouse, BV2 cells
MNV^CW3 [5] = assay: Cell viability of MNV^CW3-infected RAW264.7 cells; format: cell-based, murine norovirus; details: RAW264.7 cells after MNV^CW3 infection, 24 h
MNV^CW3 [6] = assay: MNV viral genome copies quantification; format: cell-based, murine norovirus; details: RAW264.7 cells, 40 μg/mL, 24 h
MNV^CW3 [7] = assay: MNV plaque assay; format: cell-based, murine norovirus; details: RAW264.7 cells, 40 μg/mL, 24 h
Procedure, shortened: as §1

Cytotoxicity [8] = format: cell-based; details: mouse, RAW264.7 cells
MNV^CR6 = MNV^CR6 replication in cell culture; format: cell-based, murine norovirus; details: BV2 and RAW264.7 cells
MNV^CW3 RdRp = target: T1, MNV^CW3 RdRp (Norovirus, UniProt Q80J95); assay: RdRp inhibition assay; format: biochemical, murine norovirus
T1 sequence (Q80J95 1178-1687 limits assumed): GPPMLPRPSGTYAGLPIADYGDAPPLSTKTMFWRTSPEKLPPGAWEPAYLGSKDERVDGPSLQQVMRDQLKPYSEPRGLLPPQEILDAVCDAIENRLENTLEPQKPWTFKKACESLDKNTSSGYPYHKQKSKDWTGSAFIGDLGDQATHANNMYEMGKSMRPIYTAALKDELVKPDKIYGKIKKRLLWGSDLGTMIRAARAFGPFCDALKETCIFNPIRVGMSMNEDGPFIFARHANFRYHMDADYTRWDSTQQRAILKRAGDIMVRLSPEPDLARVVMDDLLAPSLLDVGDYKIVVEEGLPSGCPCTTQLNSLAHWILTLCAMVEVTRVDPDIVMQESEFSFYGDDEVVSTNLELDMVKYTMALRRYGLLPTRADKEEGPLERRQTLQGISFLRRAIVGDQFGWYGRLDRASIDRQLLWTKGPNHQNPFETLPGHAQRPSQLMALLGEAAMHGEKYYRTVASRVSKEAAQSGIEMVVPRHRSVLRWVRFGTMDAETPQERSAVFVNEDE
Procedure, shortened: (§2)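 MNV^CW3 RdRp (GST-tagged) or HNV GII.4 Sydney/2006 RdRp (His-tagged) expressed in E. coli BL21(DE3) and affinity-purified. Enzyme preincubated with compound 10 min at 30 °C in 10 mM PBS pH 7.5, 2.5 mM MnCl2, 5 mM DTT. Poly(C) and GTP then added (final 2.8 μM enzyme, 40 μg/mL poly(C), 25 μM GTP), 30 min at 30 °C. EDTA stop; dsRNA by PicoGreen (ex 480/em 520 nm); normalized to 0.5% DMSO vehicle.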

HNV RdRp = target: T2, HNV RdRp (Norovirus Hu/GII.4/Sydney348/97O/AU, UniProt Q2N379); assay: RdRp inhibition assay; format: biochemical, human norovirus (G II 0.4/Sydney/2006)
T2 sequence (Q2N379 1-510): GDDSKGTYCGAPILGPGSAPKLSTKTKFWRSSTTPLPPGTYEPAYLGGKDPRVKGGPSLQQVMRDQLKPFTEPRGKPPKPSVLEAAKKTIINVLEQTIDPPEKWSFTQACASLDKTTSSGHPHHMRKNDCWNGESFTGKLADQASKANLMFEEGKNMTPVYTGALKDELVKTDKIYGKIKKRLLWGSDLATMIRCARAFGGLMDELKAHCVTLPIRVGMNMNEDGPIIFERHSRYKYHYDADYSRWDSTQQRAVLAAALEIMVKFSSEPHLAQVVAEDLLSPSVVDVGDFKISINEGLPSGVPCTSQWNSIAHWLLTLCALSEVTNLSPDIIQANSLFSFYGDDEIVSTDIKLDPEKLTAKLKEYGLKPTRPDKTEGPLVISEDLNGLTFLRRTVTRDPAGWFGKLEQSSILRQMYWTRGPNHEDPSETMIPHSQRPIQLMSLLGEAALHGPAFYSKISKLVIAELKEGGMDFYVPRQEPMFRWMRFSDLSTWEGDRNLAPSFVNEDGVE
Procedure, shortened: as §2

MNV RdRp = target: T3, MNV RdRp (Norovirus, UniProt Q80J95); assay: Size-exclusion chromatography of MNV RdRp with or without compound; parameters: species or system murine norovirus; details: 60 μM compound
T3 sequence (Q80J95 1178-1687 limits assumed): T1 sequence (Q80J95 1178-1687 limits assumed)
Procedure, shortened: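 Purified RdRp, with or without 60 μM compound, run on a Superose 6 10/300 GL gel-filtration column equilibrated in 20 mM Tris-HCl pH 8.0, 150 mM NaCl, at 0.4 mL/min.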

Row | SMILES | cell viability (ratio of live cells) (MNV^CW3 [1]) | decrease of MNV^CW3 RNA level vs DMSO vehicle control (MNV^CW3 [2]) | formation of MNV^CW3 plaques (viral titer) (MNV^CW3 [3]) | CC50 (Cytotoxicity [4]) | concentration of maximum effectiveness (cell viability) (MNV^CW3 [5]) | MNV^CW3 genome copy number (MNV^CW3 [6]) | MNV^CW3 viral titers (MNV^CW3 [7]) | CC50 (Cytotoxicity [8]) | cell viability after MNV^CR6 infection (MNV^CR6) | MNV^CR6 plaque numbers (MNV^CR6; 97 μM) | MNV^CR6 viral genome copies (MNV^CR6; 97 μM (40 μg/mL)) | IC50 (MNV^CW3 RdRp) | inhibition of MNV^CW3 RdRp (MNV^CW3 RdRp; 35 μM RdRp in the reaction system, vs vehicle (0.5% DMSO), 4 μL of 100 μM compound (4 μM Co-29 final)) | IC50 (HNV RdRp) | inhibition of HNV RdRp (HNV RdRp; same assay, normalized to DMSO vehicle control) | main SEC peak formed by the protein when compound added (aggregation check) (MNV RdRp)
1 | N#Cc1c(-c2ccccc2O)nc(SCC(=O)Nc2cc(F)cc(F)c2)[nH]c1=O [Co-29, 2-((5-cyano-4-(2-hydroxyphenyl)-6-oxo-1,6-dihydropyrimidin-2-yl)thio)-N-(3,5-difluorophenyl)acetamide] | 36.9% | more than 2 Log10-fold | dramatically inhibited | ~52.2 µg/mL and ~126 µM | 40 µg/mL | decreased | decreased | 105 µM | increased cell viability | decreased plaque numbers | low levels of viral genome copies | 32 µM | > 75% | 36.6 µM | more than 70% | did not change
2 | C[C@@]1(O)[C@H](O)[C@@H](CO)O[C@H]1n1ccc(N)nc1=O [Compound 2CMC, 2′-C-methyl-cytidine, reference compound] |  |  |  |  |  | decreased | decreased |  |  |  |  |  |  |  |  | 
